From ChEMBL document CHEMBL4311931, “Controlling cellular distribution of drugs with permeability modifying moieties” (Medchemcomm, 2019)

Experiments:
DLD-1 [1] = assay: cells; details: Homo sapiens
DLD-1 [2] = assay: cells; details: Homo sapiens; remark: listed apart in the source
[3] = Permeability of compound in 5% DMSO after 7 hrs by PAMPA; type: ADME; details: read-out: permeability
[4] = biological target: T1, Nicotinamide phosphoribosyltransferase (Homo sapiens, UniProt P43490); assay: Displacement of fluorescent labelled OG488 from human full length FLAG-tagged NAMPT (1 to 491 residues) expressed in HEK293-6E cells in absence of PRPP by TR-FRET assay; type: cell-based
[5] = biological target: T1, Nicotinamide phosphoribosyltransferase; assay: Displacement of fluorescent labelled OG488 from human full length FLAG-tagged NAMPT (1 to 491 residues) expressed in HEK293-6E cells in presence of PRPP by TR-FRET assay; type: cell-based
PC-3 = assay: Antiproliferative activity against human PC3 cells assessed as reduction in cell viability by Celltiter-Glo assay; type: functional, cell-based
Method in brief: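 PC3 cells from ATCC, authenticated by STR analysis. Viability was read by CellTiter-Glo, and cell EC50 is the geometric mean of at least two duplicate runs.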

[6] = biological target: T2, Beta-2 adrenergic receptor (Homo sapiens, UniProt P07550); assay: Displacement of [3H](-)CGP 12177 from human recombinant beta2 adrenoceptor after 120 mins by scintillation counting method
Target sequence in this assay (P07550 whole entry): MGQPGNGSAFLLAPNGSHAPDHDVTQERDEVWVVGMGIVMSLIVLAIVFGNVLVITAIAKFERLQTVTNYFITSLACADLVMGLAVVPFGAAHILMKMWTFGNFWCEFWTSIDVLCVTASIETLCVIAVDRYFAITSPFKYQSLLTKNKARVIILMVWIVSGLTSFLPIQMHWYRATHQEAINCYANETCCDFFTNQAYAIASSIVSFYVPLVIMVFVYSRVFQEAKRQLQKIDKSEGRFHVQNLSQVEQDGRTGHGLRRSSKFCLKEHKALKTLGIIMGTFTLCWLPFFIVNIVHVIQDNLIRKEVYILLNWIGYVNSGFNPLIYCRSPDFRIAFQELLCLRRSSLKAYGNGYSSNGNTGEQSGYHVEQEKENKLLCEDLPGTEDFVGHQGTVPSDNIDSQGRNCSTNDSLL

[7] = biological target: T3, 5-hydroxytryptamine receptor 1A (Homo sapiens, UniProt P08908); assay: Displacement of [3H]-OH-DPAT from human recombinant 5-HT1A receptor measured after 60 mins by scintillation counter method
T3 sequence (P08908 whole entry): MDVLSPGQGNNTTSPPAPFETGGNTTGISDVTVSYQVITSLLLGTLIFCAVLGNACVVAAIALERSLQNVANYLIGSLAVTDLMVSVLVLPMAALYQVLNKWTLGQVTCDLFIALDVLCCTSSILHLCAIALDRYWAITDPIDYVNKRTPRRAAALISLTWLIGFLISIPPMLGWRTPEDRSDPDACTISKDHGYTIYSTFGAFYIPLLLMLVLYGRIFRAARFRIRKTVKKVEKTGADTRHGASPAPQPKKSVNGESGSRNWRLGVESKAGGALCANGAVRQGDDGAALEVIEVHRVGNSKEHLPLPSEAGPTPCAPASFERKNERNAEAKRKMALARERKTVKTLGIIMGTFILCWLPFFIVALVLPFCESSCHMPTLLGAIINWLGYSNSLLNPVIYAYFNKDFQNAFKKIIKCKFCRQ

[8] = biological target: T2, Beta-2 adrenergic receptor; assay: Displacement of [3H](-)CGP 12177 from human recombinant beta2 adrenoceptor after 120 mins by scintillation counting method relative to parent compound
Target sequence in this assay (P07550 whole entry, looked up): as the sequence (P07550 whole entry) above

[9] = biological target: T4, 5-hydroxytryptamine receptor 1A (Homo sapiens) (UniProt P08908); assay: Displacement of [3H]-OH-DPAT from human recombinant 5-HT1A receptor measured after 60 mins by scintillation counter method relative to parent compound
T4 sequence (whole entry): T3 sequence (P08908 whole entry)

[10] = biological target: T3, 5-hydroxytryptamine receptor 1A; assay: Antagonist activity at human 5HT1A expressed in BAF3 cells by fluorimetry analysis; type: cell-based
[11] = biological target: T2, Beta-2 adrenergic receptor; assay: Antagonist activity at human recombinant beta2 adrenoreceptor expressed in CHOK1 cells incubated for 30 mins by HTRF; type: cell-based
Target sequence in this assay (P07550 whole entry): as the sequence (P07550 whole entry) above

[12] = biological target: T2, Beta-2 adrenergic receptor; assay: Antagonist activity at human recombinant beta2 adrenoreceptor expressed in CHOK1 cells incubated for 30 mins by HTRF relative to parent compound; type: cell-based
Target sequence in this assay (P07550 whole entry, looked up): as the sequence (P07550 whole entry) above

K562 = assay: Antiproliferative activity against human K562 cells assessed as reduction in cell viability by measuring ATP level incubated for 3 days by Celltiter-Glo assay; type: functional, cell-based; details: K562, 72 h
Method in brief: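 K562 cells grown in RPMI 1640 with 50 mM HEPES and 10% FBS at 37 °C in 5% CO2, then plated at 20 000 cells per well. Compounds were log-serially diluted in DMSO, then in RPMI, to final concentrations of 10 000 nM to 0.01 nM. Cells were exposed for 3 days, and total intracellular ATP was read by CellTiter-Glo. IC50 is the geometric mean of at least two duplicate runs.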

T1 sequence (P43490 whole entry, the tested form may be a part): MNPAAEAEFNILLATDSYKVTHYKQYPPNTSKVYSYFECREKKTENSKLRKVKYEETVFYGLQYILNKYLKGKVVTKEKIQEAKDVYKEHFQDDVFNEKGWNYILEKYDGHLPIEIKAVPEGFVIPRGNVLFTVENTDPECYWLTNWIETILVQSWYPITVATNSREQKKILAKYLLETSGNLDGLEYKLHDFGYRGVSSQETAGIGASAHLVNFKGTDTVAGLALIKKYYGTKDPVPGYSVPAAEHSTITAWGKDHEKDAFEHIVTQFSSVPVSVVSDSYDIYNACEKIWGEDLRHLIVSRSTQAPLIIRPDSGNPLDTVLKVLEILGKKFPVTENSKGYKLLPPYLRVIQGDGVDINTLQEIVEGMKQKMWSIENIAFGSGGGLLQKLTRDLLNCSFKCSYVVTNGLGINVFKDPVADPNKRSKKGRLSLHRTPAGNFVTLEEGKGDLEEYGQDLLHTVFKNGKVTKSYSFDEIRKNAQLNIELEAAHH

Structure (SMILES)	Papp at 7 h [3] [×10⁻⁶ cm/s]	Ki [6] [nM]	Ki [7] [nM]	fold change (FC) [8]	fold change (FC) [9]	IC50 [10] [nM]	IC50 [11] [nM]	fold change (FC) [12]	other results
O=C(O)C1C(C(=O)O)C(C(=O)NCCOCCOCC(=O)N2CCN(C(=O)c3cc(Cc4n[nH]c(=O)c5ccccc45)ccc3F)CC2)C1C(=O)O (centres undefined)	–	–	–	–	–	–	–	–	EC50 (DLD-1 [1]): > 100 µM; EC50 (DLD-1 [2]): 7800 nM
NCCOCCOCC(=O)NCc1cccc(C(=O)N2CCC(CCCCNC(=O)/C=C/c3cccnc3)CC2)c1	0.016	–	–	–	–	–	–	–	Ki [4]: 60 nM; Ki [5]: 1.9 nM; IC50 (PC-3): 296 nM
C=CCc1ccccc1OCC(O)CNCCOCCOCCOCCOCCNC(=O)C1C(C(=O)O)C(C(=O)O)C1C(=O)O (centres undefined)	0.0012	512	1780	1024	82.4	> 1000	> 1000	303	–
CC1(CCCCCC(=O)NCCOCCOCC(=O)N2CCN(C(=O)c3cc(Cc4n[nH]c(=O)c5ccccc45)ccc3F)CC2)C(/C=C/C=C/C=C2/N(CCCS(=O)(=O)O)c3ccc(S(=O)(=O)O)cc3C2(C)C)=[N+](CCCS(=O)(=O)[O-])c2ccc(S(=O)(=O)O)cc21 (centres undefined)	–	–	–	–	–	–	–	–	EC50 (DLD-1 [1]): 70 µM; EC50 (DLD-1 [2]): 600 nM
Cc1nc(Nc2ncc(C(=O)Nc3c(C)cccc3Cl)s2)cc(N2CCN(CCOCCOCCNC(=O)C3C(C(=O)O)C(C(=O)O)C3C(=O)O)CC2)n1 (centres undefined)	0.0122	–	–	–	–	–	–	–	IC50 (K562): 183 nM
O=C(/C=C/c1cccnc1)NCCCCC1CCN(C(=O)c2ccccc2)CC1 [DAPORINAD]	39.5	–	–	–	–	–	–	–	IC50 (PC-3): 6 nM
C=CCc1ccccc1OCC(O)CNC(C)C (centres undefined) [ALPRENOLOL]	10.9	–	21.6	–	–	630	–	–	–
O=C(CS(=O)(=O)O)NCCOCCOCC(=O)N1CCN(C(=O)c2cc(Cc3n[nH]c(=O)c4ccccc34)ccc2F)CC1	–	–	–	–	–	–	–	–	EC50 (DLD-1 [1]): 53 µM; EC50 (DLD-1 [2]): 1100 nM
CC1(CCCCCC(=O)NCCOCCOCC(=O)NCc2cccc(C(=O)N3CCC(CCCCNC(=O)/C=C/c4cccnc4)CC3)c2)C(/C=C/C=C/C=C2/N(CCCS(=O)(=O)O)c3ccc(S(=O)(=O)O)cc3C2(C)C)=[N+](CCCS(=O)(=O)[O-])c2ccc(S(=O)(=O)O)cc21 (centres undefined)	–	–	–	–	–	–	–	–	Ki [4]: 141 nM; Ki [5]: 1.3 nM; IC50 (PC-3): 197 nM
C=CCc1ccccc1OCC(O)CNCCOCCOCCOCCOCCNC(=O)OC(C)(C)C (centres undefined)	–	3.7	24.1	7.4	1.12	> 1000	6.9	2.09	–
Cc1nc(Nc2ncc(C(=O)Nc3c(C)cccc3Cl)s2)cc(N2CCN(CCOCCOCCNC(=O)OC(C)(C)C)CC2)n1	0.0065	–	–	–	–	–	–	–	IC50 (K562): 1.64 nM
Cc1nc(Nc2ncc(C(=O)Nc3c(C)cccc3Cl)s2)cc(N2CCN(CCOCCOCCNC(=O)CS(=O)(=O)O)CC2)n1	0.0274	–	–	–	–	–	–	–	IC50 (K562): 120 nM
NCCOCCOCC(=O)N1CCN(C(=O)c2cc(Cc3n[nH]c(=O)c4ccccc34)ccc2F)CC1	0.00119	–	–	–	–	–	–	–	EC50 (DLD-1 [1]): > 100 µM; EC50 (DLD-1 [2]): 600 nM
CC(C)(C)OC(=O)NCCOCCOCC(=O)N1CCN(C(=O)c2cc(Cc3n[nH]c(=O)c4ccccc34)ccc2F)CC1	–	–	–	–	–	–	–	–	EC50 (DLD-1 [1]): > 100 µM; EC50 (DLD-1 [2]): 700 nM
C=CCc1ccccc1OCC(O)CNCCOCCOCCOCCOCCN (centres undefined)	–	10.3	35.8	20.6	1.66	> 1000	100	30.3	–
Cc1nn(C)cc1-c1ccc2cc(CCN3CCC[C@H]3C)ccc2n1	1.13	–	–	–	–	–	–	–	–
O=C(c1cc(Cc2n[nH]c(=O)c3ccccc23)ccc1F)N1CCNCC1	0.081	–	–	–	–	–	–	–	EC50 (DLD-1 [1]): > 100 µM; EC50 (DLD-1 [2]): 200 nM

Structure (SMILES)	Papp at 7 h [3] [×10⁻⁶ cm/s]	Ki [6] [nM]	Ki [7] [nM]	fold change (FC) [8]	fold change (FC) [9]	IC50 [10] [nM]	IC50 [11] [nM]	fold change (FC) [12]	other results
C=CCc1ccccc1OCC(O)CNCCOCCOCCOCCOCCNC(=O)CS(=O)(=O)O (centres undefined)	–	752	261	150	12.1	> 1000	83.4	25.3	–
Cc1nc(Nc2ncc(C(=O)Nc3c(C)cccc3Cl)s2)cc(N2CCN(CCO)CC2)n1.O [DASATINIB]	1.49	–	–	–	–	–	–	–	IC50 (K562): 0.638 nM
C=CCc1ccccc1OCC(O)CNCCOCCOCCOCCOCCNC(=O)CCCCCC1(C)C(/C=C/C=C/C=C2/N(CCCS(=O)(=O)O)c3ccc(S(=O)(=O)O)cc3C2(C)C)=[N+](CCCS(=O)(=O)[O-])c2ccc(S(=O)(=O)O)cc21 (centres undefined)	–	547	2860	1090	132	> 1000	500	151	–
CC(C)NCC(O)COc1ccccc1CCCSCC(=O)NCCOCCOCCNC(=O)C1C(C(=O)O)C(C(=O)O)C1C(=O)O (centres undefined)	–	78.6	1720	24.6	35.2	> 10000	380	5.27	–
Cc1nc(Nc2ncc(C(=O)Nc3c(C)cccc3Cl)s2)cc(N2CCN(CCOCCOCCNC(=O)CCCCCC3(C)C(/C=C/C=C/C=C4/N(CCCS(=O)(=O)O)c5ccc(S(=O)(=O)O)cc5C4(C)C)=[N+](CCCS(=O)(=O)[O-])c4ccc(S(=O)(=O)O)cc43)CC2)n1 (centres undefined)	–	–	–	–	–	–	–	–	IC50 (K562): 29.1 nM
O=C(/C=C/c1cccnc1)NCCCCC1CCN(C(=O)c2cccc(CNC(=O)COCCOCCNC(=O)C3C(C(=O)O)C(C(=O)O)C3C(=O)O)c2)CC1 (centres undefined)	–	–	–	–	–	–	–	–	Ki [4]: 359 nM; Ki [5]: 5.9 nM; IC50 (PC-3): 7330 nM
CC(C)NCC(O)COc1ccccc1CCCSCC(=O)NCCOCCOCCNC(=O)OC(C)(C)C (centres undefined)	0.0189	3.2	48.9	0.21	0.871	640	22	0.31	–
O=C(/C=C/c1cccnc1)NCCCCC1CCN(C(=O)c2cccc(CNC(=O)COCCOCCNC(=O)CS(=O)(=O)O)c2)CC1	–	–	–	–	–	–	–	–	Ki [4]: 285 nM; Ki [5]: 7.9 nM; IC50 (PC-3): 7230 nM
O=C(c1cc(Cc2n[nH]c(=O)c3ccccc23)ccc1F)N1CCN(C(=O)C2CC2)CC1 [OLAPARIB]	3.37	–	–	–	–	–	–	–	EC50 (DLD-1 [1]): 19 µM; EC50 (DLD-1 [2]): 100 nM
CC(C)NCC(O)COc1ccccc1CCCSCC(=O)NCCOCCOCCNC(=O)CS(=O)(=O)O (centres undefined)	–	16.4	1780	1.09	15.1	> 10000	86	1.19	–
CC(C)NCC(O)COc1ccccc1CCCSCC(=O)NCCOCCOCCN (centres undefined)	–	2.9	2860	0.19	6.32	> 10000	19	0.26	–
Cc1nc(Nc2ncc(C(=O)Nc3c(C)cccc3Cl)s2)cc(N2CCN(CCOCCOCCN)CC2)n1	0.056	–	–	–	–	–	–	–	IC50 (K562): 628 nM
COC(=O)CSCCCc1ccccc1OCC(O)CNC(C)C (centres undefined)	0.0436	15	56.1	1	1	2900	72	1	–
CC(C)NCC(O)COc1ccccc1CCCSCC(=O)NCCOCCOCCNC(=O)CCCCCC1(C)C(/C=C/C=C/C=C2/N(CCCS(=O)(=O)O)c3ccc(S(=O)(=O)O)cc3C2(C)C)=[N+](CCCS(=O)(=O)[O-])c2ccc(S(=O)(=O)O)cc21 (centres undefined)	–	26	925	1.73	18.9	> 10000	96	1.33	–
Cc1sc2c(c1C)C(c1ccc(Cl)cc1)=N[C@@H](CC(=O)OC(C)(C)C)c1nnc(C)n1-2	2.24	–	–	–	–	–	–	–	–
Cc1nc(Nc2ncc(C(=O)Nc3c(C)cccc3Cl)s2)cc(N2CCNCC2)n1	0.0371	–	–	–	–	–	–	–	–
